An excerpt weighted towards active compounds, which were near 3% of everything screened.
MC4R ag barr = human MC4R agonism via beta-arrestin. P32245. U2OS MC4R beta-arrestin complementation, luminescence; percent of melanotan II response, DMSO zero. activation, % at 8.9 µM. 360,000 compounds, 0.98% hits. AID 540308;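 active = activation above a per-plate cutoff, the mean activation of sample wells on that plate plus 3 SD, cut at about 8% in these data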
PfG6PD inh = PfG6PD (Plasmodium falciparum) enzyme inhibition. PfGluPho enzyme, NADPH resazurin-diaphorase fluorescence. inhibition, % at 20 µM. 350,000 compounds, 0.78% hits. AID 504690;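 active = inhibition reaching at least a set limit at 20 µM in the primary screen, cut at about 59% in these data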;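 note: 0% = DMSO wells with substrate and 100% = DMSO wells lacking glucose-6-phosphate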
MC4R antag cAMP = blocks human MC4R cAMP signaling | MC4R-expressing cells, MTII-stimulated cAMP, LANCE TR-FRET | 360,000 compounds, 0.48% hits | inhibition, % at 6.5 µM | P32245 | AID 540295;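 active = inhibition above its plate's cutoff, the mean of tested wells on that plate plus 3 SD, cut at about 29% in these data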;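 note: 0% = Melanotan II alone and 100% = Melanotan II plus saturating MCL0020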
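material = U2OS cells stably expressing human melanocortin 4 receptor (MC4R) | also added = Melanotan II challenge | dosing = single nominal compound dose of 6.5 µM | detection = TR-FRET with Eu-cAMP and labeled anti-cAMP, 671 nm | replication = singlicate | timing = compound 30 min, challenge 1 h, detection 1 h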
Beta2AR agonist = human beta-2 adrenergic receptor agonism by FAP; AID 504454; P07550; Am2.2-beta2AR cells, FAP receptor internalization, flow cytometry; 340,000 compounds, 0.43% hits; response, % (no concentration beside the values);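 active = response above a set limit, near 3 SD of response in nonfluorescent compounds, cut at about 42% in these data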
Target sequence (P07550 whole entry, looked up): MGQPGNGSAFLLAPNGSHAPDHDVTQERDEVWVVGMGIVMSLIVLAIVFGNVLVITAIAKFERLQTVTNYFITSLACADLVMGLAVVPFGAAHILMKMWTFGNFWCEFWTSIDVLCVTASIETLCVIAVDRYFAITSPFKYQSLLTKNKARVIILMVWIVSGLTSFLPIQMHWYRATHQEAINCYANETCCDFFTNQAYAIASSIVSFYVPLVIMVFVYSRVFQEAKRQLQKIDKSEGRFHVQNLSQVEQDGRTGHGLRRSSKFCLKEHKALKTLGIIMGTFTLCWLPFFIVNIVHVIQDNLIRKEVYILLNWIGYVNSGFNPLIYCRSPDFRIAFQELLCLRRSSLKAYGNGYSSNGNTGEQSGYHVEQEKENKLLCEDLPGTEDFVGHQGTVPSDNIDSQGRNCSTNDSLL
ABHD5-PLIN5 inh = inhibitors of human ABHD5-perilipin-5 interaction; 360,000 compounds, 0.78% hits; Split G. princeps luciferase complementation, luminescence, 4 h; inhibition, % at 4 µM; Q00G26+Q8WTS1;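 active = inhibition above the mean inhibition across every tested compound plus 3 SD, cut at about 22% in these data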;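 note: 0% = DMSO only wells and the 100% control is not disclosed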
The depositor's hits bear a star; . = no result given.

SMILES | MC4R ag barr | PfG6PD inh | MC4R antag cAMP | Beta2AR agonist | ABHD5-PLIN5 inh
O=C(Nc1cccc(-c2cnc3ccccc3n2)c1)c1ccccc1 | 3.1 | -12.4 | 4.7 | -4.0 | -0.1
FC(F)(F)C1=Nc2cccc3cccc(c23)N1 | -2.0 | 5.6 | 2.9 | 81.6* | -3.1
COc1ccc2nc(Nc3sc4c(c3C(N)=O)CCCC4)sc2c1 | -1.9 | 66.7* | -18.2 | 5.5 | -11.7
Cc1cc(S(=O)(=O)Nc2cccnc2)c(C)s1 | -3.4 | -1.3 | 1.2 | 3.5 | -4.1
CC(=O)c1cccc(OCC(O)CNCCc2ccc(Cl)cc2)c1 (centres undefined) | -0.5 | 6.7 | 0.6 | -4.7 | -1.2
Fc1ccc(CSc2nnc(-c3cccnc3)n2Cc2ccco2)cc1 | -0.1 | 2.4 | 5.6 | -2.6 | 15.8
CCCNC(=S)N(Cc1ccccc1)Cc1nc2ccccc2c(=O)[nH]1 | -1.3 | -11.0 | 8.6 | 10.3 | 3.6
CCNc1nc2c(c(=O)[nH]c(=O)n2C)n1CC(C)C | -0.8 | -38.0 | 0.4 | 2.2 | -0.9
Oc1cc2c(cc1O)[C@@H](c1ccccc1)CNCC2 | 0.6 | 68.9* | -7.1 | 2.8 | -7.6
COc1ccc(OC)c(NC(=O)c2c(NC(=O)CNCc3ccco3)sc3c2CCC3)c1 | 9.2* | -11.1 | 16.1 | 0.7 | 5.0
COc1ccc(/C=N\NC(=O)c2ccc(-c3ccccc3)cc2)cc1COC(C)=O | 9.1* | 7.0 | 0.4 | 0.0 | -1.4
COc1ccccc1Cc1c(C2CCCCC2)nc2ccc(Br)cn12 | . | . | . | . | 4.1
CC(C)(C)OC(=O)N1CCC(NC(=O)c2[nH]cnc2C(=O)Nc2ccccc2)CC1 | 8.5* | 7.8 | 3.0 | 16.7 | 1.1
Cc1c(C)n(C(=O)CSc2nc3ccccc3[nH]2)c2ccccc12 | 4.8 | 1.2 | -0.1 | 3.1 | 5.9
CC(OC(=O)/C=C/c1ccc2ccccc2n1)C(=O)N(C)c1ccccc1 (centres undefined) | -1.1 | 13.2 | 3.7 | 21.8 | -1.4
COc1ccc(Cc2c(-c3ccccc3)nc3ccc(Cl)cn23)c(C)c1 | . | . | . | . | -6.7
N/C(=N\c1nc2ccccc2o1)NC(=O)c1cccc(Br)c1 | -2.1 | -19.5 | 8.5 | 4.6 | -1.3
O=C(N/N=C/c1ccc2c(c1)OCO2)c1sc2cccc(Cl)c2c1Cl | 8.3* | -0.2 | 3.1 | 2.9 | 11.7
O=C(Nc1ccc(N2CCN(c3ncccc3C(F)(F)F)CC2)nc1)c1cccs1 | 9.6* | -0.9 | 3.1 | 21.7 | 1.7
O=C(/C=C/c1cccnc1)c1ccc(NC(=O)c2cccc(Br)c2)cc1 | -2.5 | 14.0 | 13.7 | 8.2 | 50.0*
O=C1C=CC(=O)N1CCCCCCN1C(=O)C=CC1=O | . | 95.0* | . | . | .
C[C@H](O)C#Cc1cnc2c(c1)C(=O)N([C@H](C)CO)C[C@@H](C)[C@@H](CN(C)Cc1ccc(-c3ccccc3)cc1)O2 | -2.5 | 16.9 | 4.0 | . | 6.9
COc1ccc(C(=O)/C=C/c2ccccc2OC)c(OC(=O)c2ccc([N+](=O)[O-])cc2)c1 | -2.6 | 21.0 | -4.3 | -0.8 | -0.6
O=C(CCS(=O)(=O)Cc1ccccc1F)NCc1ccccc1Cl | -0.3 | 6.0 | 2.3 | -9.0 | -6.1
Cc1cccc(OCc2nnc(SCC(=O)Nc3ccc(C)c(C)c3)o2)c1 | 8.8* | 2.4 | 0.7 | 5.5 | 3.3
SMILES | MC4R ag barr | PfG6PD inh | MC4R antag cAMP | Beta2AR agonist | ABHD5-PLIN5 inh
C[C@@H](NCCCn1ccc(NC(=O)OCc2ccccc2)nc1=O)c1cccc2ccccc12 | -1.1 | -13.7 | 9.0 | 44.1* | 4.0
O=C1ON=C(c2ccccc2)/C1=C/c1ccc(O)c(O)c1 | -1.7 | -4.2 | 8.7 | 25.9 | -5.2
CCC(C)C(CO)NCCCn1cnc2c(OCc3ccccc3)ncnc21 (centres undefined) | 0.1 | -0.4 | 5.9 | . | 3.3
C=CCn1c(SCC(C)=O)nc2scc(-c3ccc(C)o3)c2c1=O | 8.3* | 2.8 | 0.2 | 12.1 | 16.5
O=c1[nH]c(NNC(=S)NC2CCCCC2)nc2c1C1(CCCC1)Cc1ccccc1-2 | 4.1 | -0.2 | 9.4 | 68.3* | -0.2
Brc1ccc(/C=N/Nc2ccc3ccccc3n2)cc1 | 11.3* | 6.1 | -13.0 | -5.8 | -8.0
Cc1cc(NS(=O)(=O)c2cc(Cl)sc2Cl)no1 | -0.2 | -2.2 | -2.2 | -2.5 | -4.6
Cc1cc(C)cc(NS(=O)(=O)CCCS(=O)(=O)Nc2cc(C)cc(C)c2)c1 | 19.1* | -2.5 | 2.3 | 5.1 | -7.0

Screens as filed in PubChem BioAssay.
